Measured values reported in article PMC6701634 (Cell, 2018).

Tests used:
[1] = system: primary leukemic BM cells isolated from MLL-AF9-induced AML mice; assay: Ex vivo apoptosis; format: cell-based, mouse; settings: 18 hr, Annexin V-positive cells
Procedure, shortened: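 Leukemic mice (>80% GFP+ in PB); BM flushed from femur and tibia, erythrocytes lysed, cells strained. Cells cultured in StemPro-34 with 10 ng/ml IL3, IL6, TPO and SCF, 1.5*10^5 cells per well. Treated 16–18 hr, 5% CO2, with DMSO stocks diluted 1:1000; DMSO-only control. Stained with Annexin V-PE and 7AAD; flow read-out of GFP and PE. Triplicates, mean ± SD.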

[2] = system: normal C57BL/6 mice; assay: 7-day daily treatment for maximal tolerated dose; format: in vivo, mouse; settings: 7 days
[3] = target: CKIα (Homo sapiens, UniProt P48729); assay: KINOMEscan binding assay; settings: Figure 1C
CKIα (Homo sapiens, UniProt P48729), sequence (P48729 whole entry): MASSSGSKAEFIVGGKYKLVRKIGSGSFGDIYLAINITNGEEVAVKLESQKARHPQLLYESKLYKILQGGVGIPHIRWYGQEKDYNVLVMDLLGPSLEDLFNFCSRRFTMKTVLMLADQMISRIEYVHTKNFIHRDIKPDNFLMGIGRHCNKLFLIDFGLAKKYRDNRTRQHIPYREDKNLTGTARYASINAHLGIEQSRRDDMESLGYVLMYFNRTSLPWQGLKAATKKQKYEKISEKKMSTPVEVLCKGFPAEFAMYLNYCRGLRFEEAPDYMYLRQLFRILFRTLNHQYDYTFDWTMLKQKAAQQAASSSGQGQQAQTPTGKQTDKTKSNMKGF

[4] = target: CKIδ (Homo sapiens, UniProt P48730); assay: KINOMEscan binding assay; settings: Figure 1C
CKIδ, sequence (P48730 whole entry): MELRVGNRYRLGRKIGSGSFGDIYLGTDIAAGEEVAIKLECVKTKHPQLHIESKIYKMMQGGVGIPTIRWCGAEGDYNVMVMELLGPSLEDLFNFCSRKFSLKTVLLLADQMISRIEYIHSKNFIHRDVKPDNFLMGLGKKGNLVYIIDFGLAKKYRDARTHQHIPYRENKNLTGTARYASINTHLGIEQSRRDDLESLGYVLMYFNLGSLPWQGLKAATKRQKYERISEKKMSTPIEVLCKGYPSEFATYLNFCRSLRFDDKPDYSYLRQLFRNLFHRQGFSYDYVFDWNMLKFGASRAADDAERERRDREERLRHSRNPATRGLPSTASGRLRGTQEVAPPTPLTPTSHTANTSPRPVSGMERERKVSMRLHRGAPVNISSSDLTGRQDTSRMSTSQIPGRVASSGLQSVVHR

[5] = target: CKIε (Homo sapiens, UniProt P49674); assay: KINOMEscan binding assay; settings: Figure 1C
CKIε, sequence (P49674 whole entry): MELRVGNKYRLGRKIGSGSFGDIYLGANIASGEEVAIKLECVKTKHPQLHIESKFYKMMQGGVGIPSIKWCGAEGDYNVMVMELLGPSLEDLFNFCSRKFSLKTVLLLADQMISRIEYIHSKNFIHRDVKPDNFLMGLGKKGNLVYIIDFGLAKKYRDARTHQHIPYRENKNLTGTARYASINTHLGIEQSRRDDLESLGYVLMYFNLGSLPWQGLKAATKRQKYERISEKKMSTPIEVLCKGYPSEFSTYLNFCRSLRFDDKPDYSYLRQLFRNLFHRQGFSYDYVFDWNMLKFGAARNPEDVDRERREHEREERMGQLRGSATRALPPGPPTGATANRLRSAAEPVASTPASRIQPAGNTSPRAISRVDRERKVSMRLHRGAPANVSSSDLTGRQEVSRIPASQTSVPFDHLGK

[6] = target: GSK3α/β; assay: KINOMEscan binding assay; settings: Figure 1C
[7] = target: CDK7 (Homo sapiens, UniProt P50613); assay: KINOMEscan binding to transcriptional kinases; settings: for CDK7 Kd (direct binding affinity): Figure 4D
CDK7, sequence (P50613 whole entry): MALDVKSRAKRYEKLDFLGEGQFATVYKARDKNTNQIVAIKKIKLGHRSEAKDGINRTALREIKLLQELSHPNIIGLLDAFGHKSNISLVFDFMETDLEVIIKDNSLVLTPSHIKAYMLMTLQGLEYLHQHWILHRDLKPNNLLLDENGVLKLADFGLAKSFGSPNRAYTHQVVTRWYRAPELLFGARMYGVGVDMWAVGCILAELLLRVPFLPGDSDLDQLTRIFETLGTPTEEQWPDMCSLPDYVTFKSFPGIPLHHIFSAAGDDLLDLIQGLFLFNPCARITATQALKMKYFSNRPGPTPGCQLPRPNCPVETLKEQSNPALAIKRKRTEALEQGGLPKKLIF

[8] = target: CDK9 (Homo sapiens, UniProt P50750); assay: KINOMEscan binding to transcriptional kinases; settings: for CDK9 Kd (direct binding affinity): Figure 4D
CDK9, sequence (P50750 whole entry): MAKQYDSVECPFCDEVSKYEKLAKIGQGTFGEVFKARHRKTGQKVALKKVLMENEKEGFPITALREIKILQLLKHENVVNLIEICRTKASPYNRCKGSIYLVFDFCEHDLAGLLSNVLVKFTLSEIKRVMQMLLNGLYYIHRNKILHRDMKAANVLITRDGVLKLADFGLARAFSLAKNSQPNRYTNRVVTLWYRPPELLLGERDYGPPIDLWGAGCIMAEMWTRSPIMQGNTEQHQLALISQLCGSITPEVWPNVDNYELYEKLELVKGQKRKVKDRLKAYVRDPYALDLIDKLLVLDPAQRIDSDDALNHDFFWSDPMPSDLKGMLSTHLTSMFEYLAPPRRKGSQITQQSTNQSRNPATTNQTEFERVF

[9] = system: p53 in RKO cells; assay: Western blot of RKO cells treated with A-series inhibitors; format: cell-based, human; settings: 18 hr
Procedure, shortened: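 RKO cells grown in DMEM with 10% serum. Treated 18 hr with test compounds at several concentrations or DMSO. Lysates immunoblotted.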

[10] = system: primary human leukemia cells from 5 individual patients; assay: Ex vivo killing of primary human leukemia cells; format: cell-based; settings: 18–20 hr; for leukemia cell apoptosis: comparable inhibitor concentrations
Procedure, shortened: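 BM mononuclear cells from newly diagnosed, untreated AML patients, isolated by Ficoll after BM biopsy. Used fresh or frozen; frozen cells thawed straight into IMDM with 50% FBS plus DNaseI. Viability stained with Annexin V and 7AAD after blocking with 20% human serum.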

[11] = target: CDK8 (Homo sapiens, UniProt P49336); assay: KINOMEscan binding to transcriptional kinases; settings: Figure S4B
CDK8, sequence (P49336 whole entry): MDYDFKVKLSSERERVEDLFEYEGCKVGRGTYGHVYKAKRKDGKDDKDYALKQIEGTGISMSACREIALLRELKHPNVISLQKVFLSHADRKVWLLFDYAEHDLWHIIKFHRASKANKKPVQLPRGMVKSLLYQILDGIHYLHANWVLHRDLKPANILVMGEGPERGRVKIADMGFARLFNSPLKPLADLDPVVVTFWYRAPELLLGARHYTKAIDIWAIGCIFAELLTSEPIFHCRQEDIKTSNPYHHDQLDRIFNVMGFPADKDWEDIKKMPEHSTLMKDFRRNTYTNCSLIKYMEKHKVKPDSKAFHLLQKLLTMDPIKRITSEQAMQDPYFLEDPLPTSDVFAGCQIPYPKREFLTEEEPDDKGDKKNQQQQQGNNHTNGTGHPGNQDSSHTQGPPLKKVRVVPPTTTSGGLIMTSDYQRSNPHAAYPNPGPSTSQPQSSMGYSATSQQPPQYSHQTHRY

[12] = target: CDK13 (Homo sapiens, UniProt Q14004); assay: KINOMEscan binding to transcriptional kinases; settings: Figure S4B
[13] = target: CDK11a (Homo sapiens, UniProt Q9UQ88); assay: KINOMEscan binding to transcriptional kinases; settings: Figure S4B
CDK11a, sequence (Q9UQ88 whole entry): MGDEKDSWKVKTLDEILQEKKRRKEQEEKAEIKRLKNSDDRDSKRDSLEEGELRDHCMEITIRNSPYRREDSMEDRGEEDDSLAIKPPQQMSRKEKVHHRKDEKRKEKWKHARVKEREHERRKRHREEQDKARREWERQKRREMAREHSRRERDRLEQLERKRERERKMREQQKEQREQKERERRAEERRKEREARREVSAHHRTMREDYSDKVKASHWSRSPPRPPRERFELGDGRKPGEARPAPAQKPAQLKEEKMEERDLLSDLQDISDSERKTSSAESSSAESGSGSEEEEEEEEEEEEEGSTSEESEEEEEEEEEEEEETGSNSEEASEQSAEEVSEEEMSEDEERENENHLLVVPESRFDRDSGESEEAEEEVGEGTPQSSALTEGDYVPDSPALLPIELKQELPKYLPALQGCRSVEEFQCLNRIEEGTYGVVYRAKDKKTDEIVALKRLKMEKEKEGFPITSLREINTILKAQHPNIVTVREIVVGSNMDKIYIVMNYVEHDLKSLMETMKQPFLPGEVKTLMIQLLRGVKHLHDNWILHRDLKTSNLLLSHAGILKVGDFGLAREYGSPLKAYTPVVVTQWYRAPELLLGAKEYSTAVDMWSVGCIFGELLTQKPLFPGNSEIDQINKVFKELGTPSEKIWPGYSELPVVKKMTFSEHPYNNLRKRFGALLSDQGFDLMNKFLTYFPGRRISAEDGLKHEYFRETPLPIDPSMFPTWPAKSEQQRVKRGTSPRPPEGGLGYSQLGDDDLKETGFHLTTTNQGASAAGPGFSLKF

[14] = target: CDK11b (Homo sapiens, UniProt P21127); assay: KINOMEscan binding to transcriptional kinases; settings: Figure S4B
CDK11b, sequence (P21127 whole entry): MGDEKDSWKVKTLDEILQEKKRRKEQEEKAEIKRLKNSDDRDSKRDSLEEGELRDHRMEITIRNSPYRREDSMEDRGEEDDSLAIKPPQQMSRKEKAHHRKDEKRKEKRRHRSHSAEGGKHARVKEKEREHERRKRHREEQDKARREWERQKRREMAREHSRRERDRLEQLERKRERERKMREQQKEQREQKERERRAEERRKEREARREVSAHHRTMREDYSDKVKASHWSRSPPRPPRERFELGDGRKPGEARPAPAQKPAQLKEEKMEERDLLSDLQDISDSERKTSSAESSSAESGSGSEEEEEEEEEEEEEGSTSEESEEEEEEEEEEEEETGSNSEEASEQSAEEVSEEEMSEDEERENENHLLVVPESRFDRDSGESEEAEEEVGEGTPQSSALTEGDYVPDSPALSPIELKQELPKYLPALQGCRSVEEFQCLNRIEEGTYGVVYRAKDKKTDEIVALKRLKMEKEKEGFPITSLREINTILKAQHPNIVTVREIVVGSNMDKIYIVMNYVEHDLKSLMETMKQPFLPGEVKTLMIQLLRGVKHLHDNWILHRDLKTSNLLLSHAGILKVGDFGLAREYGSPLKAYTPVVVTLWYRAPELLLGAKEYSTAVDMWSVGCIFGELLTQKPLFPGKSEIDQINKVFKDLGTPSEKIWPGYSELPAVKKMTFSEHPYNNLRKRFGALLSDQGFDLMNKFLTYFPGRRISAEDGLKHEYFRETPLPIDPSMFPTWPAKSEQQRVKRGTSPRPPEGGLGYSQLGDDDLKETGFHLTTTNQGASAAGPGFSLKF

[15] = target: CDK19 (Homo sapiens, UniProt Q9BWU1); assay: KINOMEscan binding to transcriptional kinases; settings: Figure S4B
CDK19, sequence (Q9BWU1 whole entry): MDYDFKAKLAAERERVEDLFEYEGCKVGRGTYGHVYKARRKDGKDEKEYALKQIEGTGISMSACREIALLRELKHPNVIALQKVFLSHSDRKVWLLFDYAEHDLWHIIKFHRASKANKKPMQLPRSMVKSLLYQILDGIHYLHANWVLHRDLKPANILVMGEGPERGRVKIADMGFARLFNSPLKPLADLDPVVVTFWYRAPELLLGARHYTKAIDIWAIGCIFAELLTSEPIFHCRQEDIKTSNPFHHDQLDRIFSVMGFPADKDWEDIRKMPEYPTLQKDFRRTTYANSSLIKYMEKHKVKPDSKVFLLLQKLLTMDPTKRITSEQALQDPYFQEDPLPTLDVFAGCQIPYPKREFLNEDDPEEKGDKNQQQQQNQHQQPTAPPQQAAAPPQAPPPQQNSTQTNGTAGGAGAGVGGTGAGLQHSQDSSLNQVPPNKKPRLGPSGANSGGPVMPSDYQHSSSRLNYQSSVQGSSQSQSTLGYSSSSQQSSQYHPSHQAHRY

[16] = system: heavy burden MLL-AF9 leukemic mice; assay: Acute in vivo anti-leukemic effect, single oral dose; parameters: species or system mouse
Procedure, shortened: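 MLL-AF9-IRES-GFP retrovirus-transduced BM cells were passaged through sublethally irradiated (500 rad) mice. 50,000 GFP+ BM cells were then injected IV into irradiated (250 rad) C57BL/6 WT mice aged 8–12 weeks. Mice with >80% GFP+ cells in PB got a single oral dose (e.g. 10 or 20 mg/kg) or vehicle and were sacrificed at short time points (5–6 or 16 hr). Read-outs: […], absolute BM GFP+ blast counts, H&E sections and blood smears; mean ± SD, N ≥ 3.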

[17] = system: MV4–11 cells (DDR, p53, MDM2, MYC, MCL1); assay: Western blot of MV4–11 cells; format: cell-based, human; settings: 6.5 hr
Procedure, shortened: (§1)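 MV4–11 cells were exposed to test compounds at set concentrations or DMSO for 6.5 hr and analysed by western blot, with PP2Ac as loading control.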

[18] = system: MYC, MDM2, AXIN2, CCND1 mRNA in MV4–11 cells; assay: qPCR mRNA analysis of MV4–11 cells; format: cell-based, human; settings: 4 hr; A51 2μM, A86 2μM, BTX161 25μM
Procedure, shortened: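 MV4–11 cells were treated for 4 hr with test compounds or DMSO, and transcripts were measured by qPCR. Three replicates (N = 3) were run, given as mean ± SD and compared by Student's t test.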

[19] = system: Pol II CTD phosphorylation at Ser2 and Ser5; assay: Western blot of Pol II CTD phosphorylation, primary mouse AML cells; format: cell-based; settings: ex vivo 6 hr
Procedure, shortened: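 Primary spleen cells from MLL-AF9 AML mice treated ex vivo for 6 hr with test compounds at several concentrations or DMSO. DMSO stocks diluted 1:1000 into medium. Immunoblot with PP2Ac as loading control.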

[20] = system: Pol II CTD phosphorylation at Ser2 and Ser5; assay: Western blot of Pol II CTD phosphorylation, MV4–11 cells; format: cell-based; settings: MV4–11 human AML cells
[21] = system: Myc, Mdm2, Mcl1 mRNA; assay: qPCR analysis of mouse primary AML BM cells; format: cell-based; settings: 1 μM, 4 hr ex vivo
Procedure, shortened: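 Primary BM AML cells from MLL-AF9 mice treated ex vivo for 4 hr with 1 μM test compound or DMSO (stocks diluted 1:1000). Myc, Mdm2, Mcl1 and Axin2 transcripts measured by qPCR. N = 3, mean ± SD, Student's t test.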

[22] = system: mouse splenic AML cells (MLL-AF9); assay: Rapid-hit ex vivo AML killing assay; format: cell-based; settings: 5 mins exposure, washout, further incubation
Procedure, shortened: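 Mouse AML cells were plated at 1.5 × 10^5 per 0.15 mL in StemPro-34 with IL3, IL6, TPO and SCF (10 ng/ml each) at 5% CO2. Test compound was added from DMSO stock diluted 1:1000, with DMSO alone as control. At the set times cells were spun, resuspended in drug-free medium and kept for 18 hr total. Cells were stained with Annexin V-PE/7AAD and read by flow for GFP and PE.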

[23] = system: cKit^HiCD11b^Low progenitors from Tet2^−/−;Flt3^ITD mice; assay: Ex vivo apoptotic killing of Tet2−/−; format: cell-based, mouse; settings: 16 hr after treatment
[24] = system: CKIα; assay: Western blot of CKIα degradation in human AML cells; format: cell-based; settings: MV4–11 cells, 6.5 hr
Procedure, shortened: as §1

[25] = system: MV4–11 cells (pSer2/5 CTD, DDR, p53, MDM2, caspase 3); assay: Western blot of MV4–11 cells, single and combination treatment; format: cell-based, human; settings: for DDR, p53, MDM2 and caspase 3 activation: MV4–11, single agent (BTX161 6 hr, iCDK9 4 hr, THZ1 4 hr)
Procedure, shortened: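 MV4–11 cells treated at several concentrations, alone or combined: CKIα degrader for 6 hr, CDK9 inhibitor for 4 hr, CDK7 inhibitor for 4 hr. Lysates immunoblotted, with PP2Ac as loading control.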

Cn1ncc(-c2ccnc(N[C@H]3CC[C@H](N)CC3)n2)c1CC1CC1 [A14, (1R, 4R)-N^1-(4-(5-(cyclopropylmethyl)-1-methyl-1H-pyrazol-4-yl)pyrimidin-2-yl)cyclohexane-1,4-diamine]
concentration highly effective in inducing leukemia cell apoptosis [1]: ≤ 160 nM | effect on hematopoiesis at 5–10 mg/kg ([2]; 5–10 mg/kg): no adverse effect on hematopoiesis | effect on blood counts at doses above 10 mg/kg ([2]; doses above 10 mg/kg): transiently reduced the white blood cells (WBC) and platelet counts

Cn1ncc(-c2nc(N[C@H]3CC[C@H](n4cccn4)CC3)ncc2Cl)c1CC1CC1 [A64, N-((1R,4R)-4-(1H-pyrazol-1-yl)cyclohexyl)-5-chloro-4-(5-(cyclopropylmethyl)-1-methyl-1H-pyrazol-4-yl)pyrimidin-2-amine]
CKIα affinity [3]: low CKIα affinity | affinity to CKIδ [4]: high affinity | affinity to CKIε [5]: high affinity | GSK3α/β affinity [6]: high GSK3α/β affinity | CDK7 Kd (direct binding affinity) [7]: moderately | CDK9 Kd (direct binding affinity) [8]: poorly | p53 induction [9]: only induces p53 at a high concentration | leukemia cell apoptosis [10]: but not by A64 or midostaurin

Cn1ncc(-c2nc(NC3CCC(NCc4cn[nH]c4)CC3)ncc2Cl)c1CC1CC1 [A75, (1R,4R)-N^1-((1H-pyrazol-4-yl)methyl)-N^4-(5-chloro-4-(5-(cyclopropylmethyl)-1-methyl-1H-pyrazol-4-yl)pyrimidin-2-yl)cyclohexane-1,4-diamine]
concentration highly effective in inducing leukemia cell apoptosis [1]: ≤ 160 nM

Cn1ncc(-c2nc(NC3CCC(N)CC3)ncc2F)c1CC1CC1 [A86, (1R,4R)-N^1-(4-(5-(cyclopropylmethyl)-1-methyl-1H-pyrazol-4-yl)-5-fluoropyrimidin-2-yl)cyclohexane-1,4-diamine]
CDK7 Kd (direct binding affinity) [7]: low nM Kd values | inhibition of CDK7 (TFIIH) in binding screen ([7]; Figure S4B): high inhibition | CDK9 Kd (direct binding affinity) [8]: low nM Kd values | inhibition of CDK9 (P-TEFb) in binding screen ([8]; Figure S4B): high inhibition | inhibition of CDK8 in binding screen [11]: hardly any inhibition | inhibition of CDK13 in binding screen [12]: hardly any inhibition | inhibition of CDK11a in binding screen [13]: hardly any inhibition | inhibition of CDK11b in binding screen [14]: hardly any inhibition | inhibition of CDK19 in binding screen [15]: hardly any inhibition | concentration highly effective in inducing leukemia cell apoptosis [1]: ≤ 160 nM | leukemic cell counts (GFP+) in BM and peripheral blood ([16]; 16 hr post single oral dose): 5%–10% | in vivo signaling in leukemic cells after single oral treatment ([16]; A51 20 mg/kg 3 and 6 hr, A86 10 mg/kg 5 hr, spleen AML cells WB): phospho-CTD inhibition with downregulation of MCL1 and activation of p53, DDR, and caspase 3 | effect on DDR, p53, MDM2, MYC, MCL1 protein levels (WB) [17]: abolished the expression of MYC, MDM2, and the anti-apoptotic oncogene MCL1 | effect on mRNA expression (MYC, MDM2, Wnt targets) [18]: marked reduction in mRNA expression of MYC and MDM2 | Pol II CTD phosphorylation at Ser2 and Ser5 [19]: marked reduction | Pol II CTD phosphorylation at Ser2 and Ser5 [20]: marked reduction | Myc, Mdm2, and Mcl1 mRNA expression [21]: significant reduction of Myc, Mdm2, and Mcl1 mRNA expression | AML cell killing after short exposure [22]: sufficient to induce significant AML cell killing | ex vivo apoptotic killing of cKit^HiCD11b^Low progenitors [23]: superior to midostaurin | leukemia cell apoptosis [10]: leukemia cell apoptosis | IC50 ([10]; read-out: IC50 of killing effect, all 5 patient samples): 20 to 50 nM

Cc1cccc2c1CN([C@H]1CCCC(=O)NC1=O)C2=O [BTX161, (S)-3-(4-methyl-1-oxoisoindolin-2-yl)azepane-2,7-dione]
CKIα degradation [24]: mediates degradation of CKIα better than lenalidomide | effect on DDR, p53, MDM2, MYC, MCL1 protein levels (WB) [17]: activates DDR and p53, while stabilizing the p53 antagonist MDM2 | effect on mRNA expression (MYC, MDM2, Wnt targets) [18]: upregulated all the Wnt targets including MYC and did not affect MDM2 mRNA expression | DDR, p53, MDM2 and caspase 3 activation [25]: augmented p53 and MDM2 protein expression

CN(C)C/C=C/C(=O)Nc1ccc(C(=O)Nc2cccc(Nc3ncc(Cl)c(-c4c[nH]c5ccccc45)n3)c2)cc1 [THZ1]
pSer2/5 CTD ([25]; MV4–11, 4 hr, single agent): reduced the pSer2/5 CTD | DDR, p53, MDM2 and caspase 3 activation [25]: little effect on DDR, p53, and caspase 3 activation

CO[C@@H]1[C@H](N(C)C(=O)c2ccccc2)C[C@H]2O[C@]1(C)n1c3ccccc3c3c4c(c5c6ccccc6n2c5c31)C(=O)NC4 [midostaurin, reference compound]
leukemia cell apoptosis [10]: but not by A64 or midostaurin
